ChEMBL document CHEMBL3244300, “Pyrimidinylpropenamides as antitumor agents. Analogues of the antibiotic sparsomycin” (1977)
≈ marks a conversion by molar mass, not a printed value. Calls of active or inactive are those of the source. The rule behind the calls is not given here.

Tests used:
Assay type in all cases: functional
KB = experiment: Cytotoxicity against human KB cells assessed as growth inhibition; settings: for EC50: Homo sapiens, KB, read-out: ED50 (the source's name)
Procedure, shortened: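 KB cell culture run under standard National Cancer Institute Division of Cancer Treatment protocols. Compounds were dissolved in water or propylene glycol as vehicle, depending on the compound. ED50 is the dose that inhibits growth to 50% of control growth, in μg/ml.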

P388 [1] = experiment: Antitumor activity against mouse P388 cells allografted in mouse assessed as increase in life span at 400 mg/kg, ip qd administered on day 1 to day 9 relative to control; settings: route intraperitoneal
Procedure, shortened: (§1)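 NCI Division of Cancer Treatment standard P-388 lymphocytic leukaemia protocol in mice. Drug given intraperitoneally once daily on days 1–9, with dose in mg/kg. The vehicle was water, saline or propylene glycol depending on the compound. T/C = (mean or median survival of treated ÷ control survival) × 100.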

P388 [2] = experiment: Antitumor activity against mouse P388 cells allografted in mouse assessed as increase in life span at 0.3 mg/kg, ip qd administered on day 1 to day 9 relative to control; settings: route intraperitoneal; procedure, shortened: as §1
P388 [3] = experiment: Antitumor activity against mouse P388 cells allografted in mouse assessed as increase in life span at 6.25 mg/kg, ip qd administered on day 1 to day 9 relative to control; settings: route intraperitoneal; procedure, shortened: as §1
P388 [4] = experiment: Antitumor activity against mouse P388 cells allografted in mouse assessed as increase in life span at 38.4 mg/kg, ip qd administered on day 1 to day 9 relative to control; settings: route intraperitoneal; procedure, shortened: as §1
P388 [5] = experiment: Antitumor activity against mouse P388 cells allografted in mouse assessed as increase in life span at 5 mg/kg, ip qd administered on day 1 to day 9 relative to control; settings: route intraperitoneal; procedure, shortened: as §1
P388 [6] = experiment: Antitumor activity against mouse P388 cells allografted in mouse assessed as increase in life span at 100 mg/kg, ip qd administered on day 1 to day 9 relative to control; settings: route intraperitoneal; procedure, shortened: as §1
P388 [7] = experiment: Antitumor activity against mouse P388 cells allografted in mouse assessed as increase in life span at 256 mg/kg, ip qd administered on day 1 to day 9 relative to control; settings: route intraperitoneal; procedure, shortened: as §1
P388 [8] = experiment: Antitumor activity against mouse P388 cells allografted in mouse assessed as increase in life span at 40 mg/kg, ip qd administered on day 1 to day 9 relative to control; settings: route intraperitoneal; procedure, shortened: as §1

## Cc1[nH]c(=O)[nH]c(=O)c1/C=C/C(=O)NC(CO)CSC(C)C (stereo not given)
KB
  EC50: > 100 µg/mL
P388 [1]
  T/C: 89%

## CSC[S+]([O-])C[C@H](CO)NC(=O)/C=C/c1c(C)[nH]c(=O)[nH]c1=O (stereo not given in full)
P388 [2]
  T/C: 156%
KB
  EC50: 0.08 µg/mL (≈ 0.221 µM)

## CCCCCCCCCC[S+]([O-])CC(CO)NC(=O)/C=C/c1c(C)nc(O)nc1O (racemic)
P388 [3]
  T/C: 153%

## CSCSCC(CO)NC(=O)/C=C/c1c(C)nc(O)nc1O (racemic) [listing 1 of 2 here]
P388 [4]
  T/C: 92%

## CCCC[S+]([O-])CC(CO)NC(=O)/C=C/c1c(C)[nH]c(=O)[nH]c1=O (racemic)
P388 [5]
  T/C: 161%
KB
  EC50: 1.2 µg/mL (≈ 3.36 µM)

## CCCCCCCCCCSCC(CO)NC(=O)/C=C/c1c(C)[nH]c(=O)[nH]c1=O (racemic)
P388 [6]
  T/C: 155%

## CSCC(CO)NC(=O)/C=C/c1c(C)[nH]c(=O)[nH]c1=O (racemic)
P388 [1]; 400 mg/kg
  T/C: 88%

## Cc1[nH]c(=O)[nH]c(=O)c1/C=C/C(=O)NC(CO)C[S+](C)[O-].O (racemic)
P388 [7]
  T/C: 137%
KB
  ED50: 1.5 µg/mL

## Cc1[nH]c(=O)[nH]c(=O)c1/C=C/C(=O)NC(CO)C[S+]([O-])C[S+](C)[O-].O (racemic)
P388 [5]
  T/C: 137%
KB
  EC50: 2.4 µg/mL

## CSCSCC(CO)NC(=O)/C=C/c1c(C)nc(O)nc1O (racemic) [listing 2 of 2 here]
KB
  ED50: inactive

## CSCSCC(CO)NC(=O)/C=C/c1c(C)nc(O)nc1O (single isomer, unassigned; (+))
KB
  ED50: 13 µg/mL (≈ 37.6 µM)
P388 [1]; 400 mg/kg
  T/C: 14%

## CSCSCC(CO)NC(=O)/C=C/c1c(C)nc(O)nc1O (single isomer, unassigned; (-))
KB
  ED50: >100 µg/mL
P388 [1]; 400 mg/kg
  T/C: 86%

## CSCC(CO)NC(=O)/C=C/c1c(C)[nH]c(=O)[nH]c1=O (single isomer, unassigned; (-))
KB
  EC50: > 100 µg/mL
P388 [1]; 400 mg/kg
  T/C: 69%

## Cc1[nH]c(=O)[nH]c(=O)c1/C=C/C(=O)NC(CO)CSCc1ccccc1 (single isomer, unassigned; (-))
KB
  EC50: > 100 µg/mL
P388 [1]
  T/C: 95%

## CCCCSCC(CO)NC(=O)/C=C/c1c(C)[nH]c(=O)[nH]c1=O (single isomer, unassigned; (-))
KB
  EC50: 27 µg/mL (≈ 79.1 µM)

## Cc1[nH]c(=O)[nH]c(=O)c1/C=C/C(=O)NC(CO)C[S+]([O-])Cc1ccccc1.O (single isomer, unassigned; (-))
KB
  EC50: 88 µg/mL
P388 [1]
  T/C: 93%

## Cc1[nH]c(=O)[nH]c(=O)c1/C=C/C(=O)NC(CO)C[S+]([O-])C(C)C.O (single isomer, unassigned; (-))
KB
  EC50: > 100 µg/mL
P388 [1]
  T/C: 113%

## Cc1[nH]c(=O)[nH]c(=O)c1/C=C/C(=O)NC(CO)C[S+](C)[O-].O (stereo in doubt; 10c)
KB
  ED50: >100 µg/mL
P388 [8]
  T/C: 100%
